Test results: ChEMBL document CHEMBL3351346, “Design, synthesis, structure-function relationship, bioconversion, and pharmacokinetic evaluation of ertapenem prodrugs” (J Med Chem, 2014)

Experiments:
Canis familiaris [1] = assay: Oral bioavailability in fasted Beagle dog assessed as ertapenem level at 10 mg/kg dosed through intraduodenal route by LC-MS/MS method; type: ADME, organism-based, Canis lupus familiaris; details: in vivo
Procedure, shortened: (§1)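 After intraduodenal dosing, plasma over 8 h was analysed by LC-MS/MS. Bioavailability was calculated as dose-normalized AUC of ertapenem formed from the prodrug divided by dose-normalized AUC of ertapenem dosed iv. Vehicle was 30% Captisol or 0.5% methylcellulose.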

Canis familiaris [2] = assay: AUC (0 to 8 hrs) in fasted Beagle dog assessed as 8-OH, C-3 ester level at 10 mg/kg dosed through intraduodenal route by LC-MS/MS method; type: ADME, organism-based, Canis lupus familiaris, Plasma; parameters: time < 8 hr, dose 10 mg/kg, route intraduodenal; details: in vivo, other
Procedure, shortened: (§2)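 Prodrugs were given intraduodenally to bypass stomach acid. Plasma was sampled at intervals over 8 h, and parent prodrug, the two monoester metabolites and ertapenem were quantified by LC-MS/MS. The lower limit of quantitation was 5 nM. AUC(0–8) was used, and it differed from AUC(0–∞) by ±20%. Vehicles were 30% Captisol or 0.5% methylcellulose, as solution or suspension depending on compound.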

Canis familiaris [3] = assay: (§3) AUC (0 to 8 hrs) in fasted Beagle dog at 10 mg/kg dosed through intraduodenal route by LC-MS/MS method; type: ADME, organism-based, Canis lupus familiaris, Plasma; parameters: time < 8 hr, dose 10 mg/kg, route intraduodenal; details: in vivo, other, 8 h, BLD = below limit of detection; procedure, shortened: as §2
Rattus norvegicus [4] = assay: AUC (0 to 8 hrs) in fasted Sprague-Dawley rat at 10 mg/kg dosed through intraduodenal route by LC-MS/MS method; type: ADME, organism-based, Plasma; parameters: time < 8 hr, dose 10 mg/kg, route intraduodenal; details: in vivo, other, 8 h, BLD = below limit of detection; procedure, shortened: as §2
Rattus norvegicus [5] = assay: Oral bioavailability in fasted Sprague-Dawley rat assessed as ertapenem level at 10 mg/kg dosed through intraduodenal route by LC-MS/MS method; type: ADME, organism-based; details: in vivo; procedure, shortened: as §1
[6] = Stability in pH 2.0 simulated gastric fluid assessed as compound degradation to beta-lactam ring open products at 1 uM after 60 mins by LC-MS/MS method; type: ADME; details: read-out: Drug degradation
Procedure, shortened: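 Incubation was in simulated gastric fluid (SGF, pH 2.0) for 60 min, with loss to the β-lactam ring-opened product measured by LC-MS/MS.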

Rattus norvegicus [7] = assay: AUC (0 to 8 hrs) in fasted Sprague-Dawley rat assessed as 8-OH, benzoate ester level at 10 mg/kg dosed through intraduodenal route by LC-MS/MS method; type: ADME, organism-based, Plasma; parameters: time < 8 hr, dose 10 mg/kg, route intraduodenal; details: in vivo, other, BLD = below limit of detection; procedure, shortened: as §2
[8] = Stability in pH 6.5 simulated gastrointestinal fluid assessed as compound remaining at 50 uM after 3 hrs by LC-MS/MS method; type: ADME; details: read-out: Stability
Procedure, shortened: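 Compounds at 50 μM were incubated in fasted-state simulated intestinal fluid (FaSSIF, pH 6.5) for over 3 h. Percent remaining was determined by LC-MS/MS.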

Rattus norvegicus [9] = assay: Oral bioavailability in fasted Sprague-Dawley rat assessed as ertapenem and monoetser metabolites level at 10 mg/kg dosed through intraduodenal route by LC-MS/MS method; type: ADME, organism-based; details: in vivo
Procedure, shortened: (§4)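 Total absorption followed intraduodenal dosing with LC-MS/MS of plasma over 8 h. It was calculated as the combined dose-normalized AUC of circulating parent prodrug, ertapenem and two monoesters, divided by dose-normalized AUC of ertapenem given iv. Vehicle was 30% Captisol or 0.5% methylcellulose.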

Canis familiaris [10] = assay: AUC (0 to 8 hrs) in fasted Beagle dog assessed as 8-OH, benzoate ester level at 10 mg/kg dosed through intraduodenal route by LC-MS/MS method; type: ADME, organism-based, Canis lupus familiaris, Plasma; parameters: time < 8 hr, dose 10 mg/kg, route intraduodenal; details: in vivo, other; procedure, shortened: as §2
Canis familiaris [11] = assay: Oral bioavailability in fasted Beagle dog assessed as assessed as ertapenem and monoetser metabolites level at 10 mg/kg dosed through intraduodenal route by LC-MS/MS method; type: ADME, organism-based, Canis lupus familiaris; details: in vivo; procedure, shortened: as §4
Rattus norvegicus [12] = assay: AUC (0 to 8 hrs) in fasted Sprague-Dawley rat assessed as 8-OH, C-3 ester level at 10 mg/kg dosed through intraduodenal route by LC-MS/MS method; type: ADME, organism-based, Plasma; parameters: time < 8 hr, dose 10 mg/kg, route intraduodenal; details: in vivo, other, BLD = below limit of detection; procedure, shortened: as §2
[13] = Stability in pH 7.4 phosphate buffer assessed as compound remaining at 50 uM after 3 hrs by LC-MS/MS method; type: physicochemical; details: read-out: Stability
Canis familiaris [14] = assay: AUC (0 to 8 hrs) in fasted Beagle dog assessed as ertapenem level at 10 mg/kg dosed through intraduodenal route by LC-MS/MS method; type: ADME, organism-based, Canis lupus familiaris, Plasma; parameters: time < 8 hr, dose 10 mg/kg, route intraduodenal; details: in vivo, other; procedure, shortened: as §2
Rattus norvegicus [15] = assay: AUC (0 to 8 hrs) in fasted Sprague-Dawley rat assessed as ertapenem level at 10 mg/kg dosed through intraduodenal route by LC-MS/MS method; type: ADME, organism-based, Plasma; parameters: time < 8 hr, dose 10 mg/kg, route intraduodenal; details: in vivo, other; procedure, shortened: as §2
[16] = Stability in human plasma assessed as compound remaining at 50 uM at 37 degC after 60 mins by LC-MS/MS method; type: ADME, cell-free; details: read-out: Stability
Procedure, shortened: (§5)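 Prodrugs were incubated in rat or human plasma for 60 min. Disappearance of prodrug and concomitant appearance of ertapenem were followed by LC-MS/MS, and in selected cases monoesters from partial hydrolysis were also monitored. Ertapenem itself was incubated the same way as a control.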

[17] = Stability in rat plasma assessed as compound remaining at 50 uM at 37 degC after 60 mins by LC-MS/MS method; type: ADME, cell-free; details: read-out: Stability; procedure, shortened: as §5
[18] = as §3; type: ADME, organism-based, Canis lupus familiaris, Plasma; parameters: time < 8 hr, dose 10 mg/kg, route intraduodenal; details: Beagle, plasma; procedure, shortened: as §2

SMILES | F (Canis familiaris [1]) | AUC (Canis familiaris [2]) | AUC (Rattus norvegicus [4]) | F (Rattus norvegicus [5]) | degraded at 1 h, 1 µM [6] | remaining at 3 h, 50 µM [8] | F (Rattus norvegicus [9]) | F (Canis familiaris [11]) | remaining at 3 h, 50 µM [13] | AUC (Canis familiaris [14]) | AUC (Rattus norvegicus [15]) | remaining at 1 h, 50 µM [16] | remaining at 1 h, 50 µM [17] | AUC(0-t) at 8 h [18] | other results
C[C@@H](O)[C@H]1C(=O)N2C(C(=O)OCOC(=O)C(C)(C)C)=C(S[C@@H]3CN[C@H](C(=O)Nc4cccc(C(=O)OCOC(=O)C(C)(C)C)c4)C3)[C@H](C)[C@H]12 | 3% | < 0.1 µM·h | BLD | 0.4% | > 25% | > 95% | 0.4% | 3.07% | > 95% | – | – | – | – | – | AUC (Canis familiaris [3]): BLD; AUC (Rattus norvegicus [7]): BLD; AUC (Canis familiaris [10]; BLD = below limit of detection): BLD; AUC (Rattus norvegicus [12]): BLD
CC(C)C(=O)OCOC(=O)C1=C(S[C@@H]2CN[C@H](C(=O)Nc3cccc(C(=O)OCOC(=O)C(C)C)c3)C2)[C@H](C)[C@@H]2[C@@H]([C@@H](C)O)C(=O)N12 | 3.6% | – | BLD | 1.8% | > 25% | > 95% | 1.8% | 3.6% | > 95% | 2.2 µM·h | 0.9 µM·h | 8% | 1% | – | AUC (Canis familiaris [2]; BLD = below limit of detection): BLD; AUC (Canis familiaris [3]): BLD; AUC (Rattus norvegicus [7]): BLD; AUC (Canis familiaris [10]; BLD = below limit of detection): BLD; AUC (Rattus norvegicus [12]): BLD
CC(C)C(=O)OCOC(=O)C1=C(S[C@@H]2CN[C@H](C(=O)Nc3cccc(C(=O)[O-])c3)C2)[C@H](C)[C@@H]2[C@@H]([C@@H](C)O)C(=O)N12.[Na+] | – | – | BLD | 1.2% | > 25% | > 95% | 1.2% | – | > 95% | – | 0.7 µM·h | 15% | 0% | – | AUC (Rattus norvegicus [12]): BLD
CC(C)c1oc(=O)oc1COC(=O)C1=C(S[C@@H]2CN[C@H](C(=O)Nc3cccc(C(=O)OCc4oc(=O)oc4C(C)C)c3)C2)[C@H](C)[C@@H]2[C@@H]([C@@H](C)O)C(=O)N12 | – | – | BLD | 0.9% | > 25% | > 95% | 0.9% | – | > 95% | – | 0.4 µM·h | 8% | 6% | – | –
C[C@@H](O)[C@H]1C(=O)N2C(C(=O)OCc3oc(=O)oc3C(C)(C)C)=C(S[C@@H]3CN[C@H](C(=O)Nc4cccc(C(=O)OCc5oc(=O)oc5C(C)(C)C)c4)C3)[C@H](C)[C@H]12 | 0.4% | – | BLD | 0.3% | > 25% | > 95% | 0.3% | 0.4% | > 95% | 0.2 µM·h | 0.2 µM·h | 10% | 0% | – | AUC (Canis familiaris [3]): BLD
COC(=O)C1=C(S[C@@H]2CN[C@H](C(=O)Nc3cccc(C(=O)OC)c3)C2)[C@H](C)[C@@H]2[C@@H]([C@@H](C)O)C(=O)N12 | 14.3% | 3.9 µM·h | – | – | > 25% | > 95% | – | 24.2% | > 95% | 12 µM·h | – | 0% | 0% | 0.8 µM·h | AUC (Canis familiaris [10]): 3.6 µM·h
CCCCOC(=O)C1=C(S[C@@H]2CN[C@H](C(=O)Nc3cccc(C(=O)OCCCC)c3)C2)[C@H](C)[C@@H]2[C@@H]([C@@H](C)O)C(=O)N12 | 13.1% | – | – | – | > 25% | > 95% | – | 16.9% | > 95% | 9.4 µM·h | – | 1% | 2% | 2.8 µM·h | –
CCCCCCCCOC(=O)C1=C(S[C@@H]2CN[C@H](C(=O)Nc3cccc(C(=O)OCCCCCCCC)c3)C2)[C@H](C)[C@@H]2[C@@H]([C@@H](C)O)C(=O)N12 | – | – | – | – | > 25% | > 95% | – | 1.1% | > 95% | – | – | 80% | 4% | 0.6 µM·h | F (Canis familiaris [1]; BLD = below limit of detection): BLD; AUC (Canis familiaris [14]; BLD = below limit of detection): BLD
C[C@@H](O)[C@H]1C(=O)N2C(C(=O)OCC(F)(F)F)=C(S[C@@H]3CN[C@H](C(=O)Nc4cccc(C(=O)OCC(F)(F)F)c4)C3)[C@H](C)[C@H]12 | 10.2% | 0.8 µM·h | BLD | 3% | > 25% | > 95% | 3% | 12% | > 95% | 6.7 µM·h | 1.7 µM·h | 6% | 3% | 0.2 µM·h | AUC (Canis familiaris [10]): 0.2 µM·h
CCOC(=O)C1=C(S[C@@H]2CN[C@H](C(=O)Nc3cccc(C(=O)OCC)c3)C2)[C@H](C)[C@@H]2[C@@H]([C@@H](C)OC(C)=O)C(=O)N12 | 15.4% | 1.8 µM·h | – | – | > 25% | > 95% | – | 23.3% | > 95% | 11.3 µM·h | – | 37% | 0% | < 0.1 µM·h | AUC (Canis familiaris [10]): 2.2 µM·h
CC(=O)O[C@H](C)[C@H]1C(=O)N2C3=C(S[C@@H]4CN[C@@H](C4)C(=O)Nc4cccc(c4)C(=O)OCOCOC3=O)[C@H](C)[C@H]12 | 13.4% | – | – | – | > 25% | > 95% | – | 16% | > 95% | 10.1 µM·h | – | 30% | 0% | 0.1 µM·h | –
